Measured values reported in paper PMC6828636 (European Journal of Drug Metabolism and Pharmacokinetics, 2019).
Like-named read-outs stand apart in the source and are kept apart here.

Tests used:
CYP2C8 = target: T1, CYP2C8 (Homo sapiens, UniProt P10632); test: CYP2C8 inhibition in human liver microsomes; type: in vitro ADME
T1 sequence (P10632 1-490): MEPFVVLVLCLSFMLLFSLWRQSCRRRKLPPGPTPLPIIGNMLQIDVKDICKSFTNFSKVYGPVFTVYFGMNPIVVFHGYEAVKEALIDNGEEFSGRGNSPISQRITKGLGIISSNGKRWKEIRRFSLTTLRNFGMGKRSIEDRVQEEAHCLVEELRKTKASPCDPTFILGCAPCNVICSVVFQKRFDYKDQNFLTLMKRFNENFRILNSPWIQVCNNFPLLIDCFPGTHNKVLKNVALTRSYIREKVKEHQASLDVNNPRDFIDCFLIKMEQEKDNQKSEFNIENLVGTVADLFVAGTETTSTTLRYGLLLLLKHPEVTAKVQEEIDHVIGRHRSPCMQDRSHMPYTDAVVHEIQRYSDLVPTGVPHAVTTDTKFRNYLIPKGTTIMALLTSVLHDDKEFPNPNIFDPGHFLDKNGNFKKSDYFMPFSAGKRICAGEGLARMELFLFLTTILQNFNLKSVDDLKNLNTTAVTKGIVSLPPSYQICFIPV
How it was run: (§1)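 Pooled human liver microsomes were incubated with standard CYP-selective substrates, with and without test compound at 0.03–100 μM. Standard selective inhibitors for each isoform ran in parallel as positive controls. Read-out was IC50. For CYP3A4 only, time-dependent inhibition was also tested after 30 min preincubation, using midazolam and testosterone as substrates.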

MATE1 = MATE1 (Homo sapiens, UniProt Q96FL8); test: MATE1 inhibition in transfected HEK cells; type: in vitro ADME
How it was run: (§2)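 HEK cells were transfected with MRP2, MATE1 or MATE2-K. Pairs were CDCF/benzbromarone (MRP2), metformin/cimetidine (MATE1) and metformin/pyrimethamine (MATE2-K). Probe transport was assessed with and without test compound, and IC50 was determined.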

[1] = darolutamide 600 mg; ref data on file; cited from earlier work
[2] = rodents; cited from earlier work
[3] = type: in vivo, human; details: healthy male volunteers
OCT1 = target: T2, OCT1 (Homo sapiens, UniProt O15245); test: OCT1 uptake inhibition in transfected HEK cells; type: in vitro ADME
T2 sequence (O15245 1-554): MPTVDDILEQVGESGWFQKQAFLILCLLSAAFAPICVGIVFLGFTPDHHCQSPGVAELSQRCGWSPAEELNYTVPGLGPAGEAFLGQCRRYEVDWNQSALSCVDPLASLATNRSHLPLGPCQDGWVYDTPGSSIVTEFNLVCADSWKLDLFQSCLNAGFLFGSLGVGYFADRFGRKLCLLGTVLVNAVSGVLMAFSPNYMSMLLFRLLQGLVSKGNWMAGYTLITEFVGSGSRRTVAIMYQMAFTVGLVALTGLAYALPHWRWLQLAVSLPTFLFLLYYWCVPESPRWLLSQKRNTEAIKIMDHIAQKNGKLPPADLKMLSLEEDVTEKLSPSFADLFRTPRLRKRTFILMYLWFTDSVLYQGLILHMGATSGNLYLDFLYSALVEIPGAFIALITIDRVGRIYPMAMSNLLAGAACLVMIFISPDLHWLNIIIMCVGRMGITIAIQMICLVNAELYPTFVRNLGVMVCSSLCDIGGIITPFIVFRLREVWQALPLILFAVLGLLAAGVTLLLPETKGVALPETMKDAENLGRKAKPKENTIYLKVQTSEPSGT
How it was run: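 HEK cells overexpressing NTCP, OAT1, OAT3, OATP2B1, OCT1 or OCT2 were incubated with probe substrate. Pairs were estrone 3-sulfate/cyclosporin A (NTCP), PAH/probenecid (OAT1), furosemide/probenecid (OAT3), estrone 3-sulfate/glibenclamide (OATP2B1), 3H-MPP+/decynium 22 (OCT1) and 3H-MPP+/imipramine (OCT2). IC50 was determined with and without test compound, at ≤50 µM for the parent and ≤10 µM for the metabolite.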

CYP2E1 = CYP2E1 (Homo sapiens, UniProt P05181); test: CYP2E1 inhibition in human liver microsomes; type: in vitro ADME
How it was run: as §1

CYP2C9 = CYP2C9 (Homo sapiens, UniProt P11712); test: CYP2C9 inhibition in human liver microsomes; type: in vitro ADME
How it was run: as §1

P-gp = P-gp (Homo sapiens, UniProt P08183); test: Efflux in CPT-P1 cells; type: in vitro ADME; details: Caco-2
How it was run: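 Bidirectional transport was measured in wildtype Caco-2 cells and in proprietary derivatives with reduced BCRP (CPT-B1) or P-gp (CPT-P1) expression. Test compound was used at 0.5, 2 and 10 μM in wildtype cells and at 2 μM in the reduced-expression lines. Probe substrates served as positive controls and reference inhibitors as negative controls. Efflux ratios were calculated.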

CYP1A2 = target: T3, CYP1A2 (Homo sapiens, UniProt P05177); test: biochemical; type: in vitro ADME
T3 sequence (P05177 1-516): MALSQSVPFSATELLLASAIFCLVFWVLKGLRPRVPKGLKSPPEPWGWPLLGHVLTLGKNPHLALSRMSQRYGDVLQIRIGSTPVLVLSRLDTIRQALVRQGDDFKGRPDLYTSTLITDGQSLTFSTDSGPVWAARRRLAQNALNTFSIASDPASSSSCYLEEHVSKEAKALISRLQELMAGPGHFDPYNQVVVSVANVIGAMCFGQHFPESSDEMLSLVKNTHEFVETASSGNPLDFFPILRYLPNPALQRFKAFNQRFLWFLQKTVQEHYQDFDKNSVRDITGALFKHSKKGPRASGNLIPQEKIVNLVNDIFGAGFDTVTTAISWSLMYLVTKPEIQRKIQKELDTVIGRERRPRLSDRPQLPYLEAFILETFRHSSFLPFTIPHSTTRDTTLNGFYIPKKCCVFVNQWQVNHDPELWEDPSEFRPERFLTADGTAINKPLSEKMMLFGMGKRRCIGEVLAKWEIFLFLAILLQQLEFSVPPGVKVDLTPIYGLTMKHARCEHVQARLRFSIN

CYP3A4 = CYP3A4 (Homo sapiens, UniProt P08684); test: CYP3A4 inhibition in human liver microsomes; type: in vitro ADME
How it was run: as §1

MATE2-K = MATE2-K (Homo sapiens, UniProt Q86VL8); test: MATE2-K inhibition in transfected HEK cells; type: in vitro ADME
How it was run: as §2

CYP2B6 = type: in vitro ADME; details: primary human hepatocytes, three donors, 3 days dosing, 0.005–10 mg/l
[4] = cited from earlier work
[5] = read-out: IC50, CYP3A4 (with pre-incubation), human liver microsomes, substrate midazolam, 30 min pre-incubation
[6] = read-out: IC50, CYP3A4 (with pre-incubation), human liver microsomes, substrate testosterone, 30 min pre-incubation

CYP3A4, sequence (P08684 whole entry): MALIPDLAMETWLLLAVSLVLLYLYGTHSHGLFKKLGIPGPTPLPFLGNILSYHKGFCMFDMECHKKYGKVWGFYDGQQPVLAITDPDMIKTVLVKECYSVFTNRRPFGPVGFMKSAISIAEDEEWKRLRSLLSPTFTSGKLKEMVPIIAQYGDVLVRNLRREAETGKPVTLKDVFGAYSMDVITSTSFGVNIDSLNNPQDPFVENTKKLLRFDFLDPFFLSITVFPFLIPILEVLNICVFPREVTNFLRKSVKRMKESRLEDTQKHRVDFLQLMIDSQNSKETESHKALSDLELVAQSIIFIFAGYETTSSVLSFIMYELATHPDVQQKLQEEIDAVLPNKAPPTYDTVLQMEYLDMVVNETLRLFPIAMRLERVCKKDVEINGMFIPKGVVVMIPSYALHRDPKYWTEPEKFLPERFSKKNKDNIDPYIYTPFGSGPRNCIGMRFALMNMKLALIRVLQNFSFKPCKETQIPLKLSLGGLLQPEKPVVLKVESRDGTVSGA
MATE2-K, sequence (Q86VL8 1-566 isoform Q86VL8-3): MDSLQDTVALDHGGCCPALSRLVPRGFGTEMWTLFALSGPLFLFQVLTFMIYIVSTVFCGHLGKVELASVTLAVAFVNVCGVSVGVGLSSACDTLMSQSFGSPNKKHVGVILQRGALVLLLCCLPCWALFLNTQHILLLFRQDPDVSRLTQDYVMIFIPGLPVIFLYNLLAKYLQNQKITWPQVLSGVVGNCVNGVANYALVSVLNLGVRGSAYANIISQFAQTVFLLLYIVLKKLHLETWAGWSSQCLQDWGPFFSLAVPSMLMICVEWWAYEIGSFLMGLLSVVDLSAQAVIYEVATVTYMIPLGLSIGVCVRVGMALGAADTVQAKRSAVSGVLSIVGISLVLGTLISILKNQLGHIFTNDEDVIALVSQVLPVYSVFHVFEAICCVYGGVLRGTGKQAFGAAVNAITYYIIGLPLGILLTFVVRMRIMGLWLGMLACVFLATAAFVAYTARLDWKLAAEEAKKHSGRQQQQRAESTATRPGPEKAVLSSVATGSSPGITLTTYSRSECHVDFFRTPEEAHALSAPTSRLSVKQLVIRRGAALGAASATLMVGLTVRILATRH
CYP2C9, sequence (P11712 whole entry): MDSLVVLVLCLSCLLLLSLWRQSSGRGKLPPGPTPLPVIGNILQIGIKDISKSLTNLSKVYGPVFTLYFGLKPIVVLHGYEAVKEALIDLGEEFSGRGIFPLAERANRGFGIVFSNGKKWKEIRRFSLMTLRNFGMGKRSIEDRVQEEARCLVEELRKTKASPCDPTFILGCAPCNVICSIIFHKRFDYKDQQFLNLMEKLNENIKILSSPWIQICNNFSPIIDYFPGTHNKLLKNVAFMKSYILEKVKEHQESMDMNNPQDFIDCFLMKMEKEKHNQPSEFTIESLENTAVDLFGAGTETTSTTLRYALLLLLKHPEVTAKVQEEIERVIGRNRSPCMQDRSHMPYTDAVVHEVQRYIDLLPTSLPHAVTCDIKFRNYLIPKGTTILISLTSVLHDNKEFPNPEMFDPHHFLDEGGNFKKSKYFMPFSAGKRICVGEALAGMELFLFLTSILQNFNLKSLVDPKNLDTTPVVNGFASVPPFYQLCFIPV
MATE1, sequence (Q96FL8 whole entry): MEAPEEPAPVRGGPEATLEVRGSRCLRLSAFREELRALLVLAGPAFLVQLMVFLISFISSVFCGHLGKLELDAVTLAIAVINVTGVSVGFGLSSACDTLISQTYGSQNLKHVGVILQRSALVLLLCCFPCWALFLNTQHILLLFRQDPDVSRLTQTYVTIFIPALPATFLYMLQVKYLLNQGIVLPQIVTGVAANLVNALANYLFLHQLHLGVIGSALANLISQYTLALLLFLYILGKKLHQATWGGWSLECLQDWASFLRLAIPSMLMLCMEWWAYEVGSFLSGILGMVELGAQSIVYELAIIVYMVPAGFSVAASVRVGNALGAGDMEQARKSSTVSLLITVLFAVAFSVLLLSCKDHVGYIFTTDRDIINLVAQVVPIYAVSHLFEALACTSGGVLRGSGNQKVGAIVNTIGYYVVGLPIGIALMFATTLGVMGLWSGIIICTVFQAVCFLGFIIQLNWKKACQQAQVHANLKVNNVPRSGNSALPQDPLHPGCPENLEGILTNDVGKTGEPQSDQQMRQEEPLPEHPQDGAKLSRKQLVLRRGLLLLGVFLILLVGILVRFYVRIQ
CYP2E1, sequence (P05181 whole entry): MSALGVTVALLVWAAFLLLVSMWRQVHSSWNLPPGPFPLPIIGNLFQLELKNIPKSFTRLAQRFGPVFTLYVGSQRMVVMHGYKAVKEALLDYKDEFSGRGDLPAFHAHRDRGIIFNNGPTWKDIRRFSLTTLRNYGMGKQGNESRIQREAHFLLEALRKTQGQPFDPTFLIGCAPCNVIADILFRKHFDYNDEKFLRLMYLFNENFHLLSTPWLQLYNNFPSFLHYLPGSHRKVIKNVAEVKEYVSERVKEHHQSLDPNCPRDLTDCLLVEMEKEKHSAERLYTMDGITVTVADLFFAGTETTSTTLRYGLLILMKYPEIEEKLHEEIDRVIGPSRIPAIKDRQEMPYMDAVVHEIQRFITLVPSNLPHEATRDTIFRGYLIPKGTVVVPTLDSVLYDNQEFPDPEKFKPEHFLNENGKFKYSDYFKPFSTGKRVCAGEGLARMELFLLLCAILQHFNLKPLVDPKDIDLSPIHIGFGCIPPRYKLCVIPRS
P-gp, sequence (P08183 whole entry): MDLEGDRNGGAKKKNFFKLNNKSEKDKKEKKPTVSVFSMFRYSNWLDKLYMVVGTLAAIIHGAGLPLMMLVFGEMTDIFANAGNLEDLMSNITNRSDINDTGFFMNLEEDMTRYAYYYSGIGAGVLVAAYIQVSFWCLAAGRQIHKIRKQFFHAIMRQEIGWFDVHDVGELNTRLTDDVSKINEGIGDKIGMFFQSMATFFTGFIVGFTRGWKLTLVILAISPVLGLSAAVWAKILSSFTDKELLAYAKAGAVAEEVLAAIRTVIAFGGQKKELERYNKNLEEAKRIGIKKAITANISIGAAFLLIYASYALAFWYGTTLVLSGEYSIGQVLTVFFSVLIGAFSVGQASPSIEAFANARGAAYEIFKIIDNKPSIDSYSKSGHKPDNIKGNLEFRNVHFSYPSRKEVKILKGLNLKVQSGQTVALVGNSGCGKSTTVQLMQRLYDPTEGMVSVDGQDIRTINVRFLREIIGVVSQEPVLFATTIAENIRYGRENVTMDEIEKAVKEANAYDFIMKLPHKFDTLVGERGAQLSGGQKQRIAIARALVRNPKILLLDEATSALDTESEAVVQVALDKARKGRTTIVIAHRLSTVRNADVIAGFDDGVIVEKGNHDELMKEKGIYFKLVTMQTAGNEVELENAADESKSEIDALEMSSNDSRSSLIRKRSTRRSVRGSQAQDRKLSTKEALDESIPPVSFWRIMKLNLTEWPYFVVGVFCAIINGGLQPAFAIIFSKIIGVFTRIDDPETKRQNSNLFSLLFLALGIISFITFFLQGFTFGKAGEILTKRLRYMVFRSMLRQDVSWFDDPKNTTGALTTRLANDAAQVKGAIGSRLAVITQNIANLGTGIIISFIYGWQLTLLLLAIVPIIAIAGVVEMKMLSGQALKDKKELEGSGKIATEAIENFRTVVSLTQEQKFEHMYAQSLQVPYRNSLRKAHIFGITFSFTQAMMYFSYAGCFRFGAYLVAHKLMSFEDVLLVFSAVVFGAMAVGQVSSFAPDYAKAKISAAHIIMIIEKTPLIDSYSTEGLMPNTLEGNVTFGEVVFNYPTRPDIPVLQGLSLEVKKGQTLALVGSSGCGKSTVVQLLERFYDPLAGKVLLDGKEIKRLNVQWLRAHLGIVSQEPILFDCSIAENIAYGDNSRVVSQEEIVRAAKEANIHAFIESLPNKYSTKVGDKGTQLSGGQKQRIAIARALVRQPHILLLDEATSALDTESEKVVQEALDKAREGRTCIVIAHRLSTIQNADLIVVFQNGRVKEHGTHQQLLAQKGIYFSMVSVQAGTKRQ

CC(O)c1cc(C(=O)N[C@@H](C)Cn2ccc(-c3ccc(C#N)c(Cl)c3)n2)[nH]n1 (stereo partly drawn) [Darolutamide, darolutamide]
IC50 (CYP2C8): > 100 µM
IC50 (MATE1): 32.3 µM
clinically relevant intestinal concentration [1]: 270 µM
penetration of the blood-brain barrier [2]: low penetration
safety with concomitant dabigatran etexilate or midazolam [3]: No safety concerns were identified
IC50 (OCT1): > 50 µM
IC50 (CYP2E1): > 100 µM
IC50 (CYP2C9): 30.3 µM
efflux ratio at 2 μM (P-gp): 3.6
IC50 (CYP1A2): > 100 µM
IC50 (CYP3A4): > 100 µM
IC50 (CYP3A4; [5]): > 100 µM
IC50 (CYP3A4; [6]): > 100 µM
IC50 (MATE2-K): 9.5 µM

CC(=O)c1cc(C(=O)N[C@@H](C)Cn2ccc(-c3ccc(C#N)c(Cl)c3)n2)[nH]n1 [Keto-darolutamide, keto-darolutamide]
IC50 (CYP2C8; read-out: IC50, CYP2C8, human liver microsomes, substrate paclitaxel): 48.6 µM
IC50 (MATE1; read-out: IC50, MATE1, HEK cells, substrate metformin, reference cimetidine): > 10 µM
IC50 (OCT1; read-out: IC50, OCT1, HEK cells, substrate 3H-MPP+, reference decynium 22): > 10 µM
IC50 (CYP2E1; read-out: IC50, CYP2E1, human liver microsomes, substrate chlorzoxazone): > 100 µM
IC50 (CYP2C9; read-out: IC50, CYP2C9, human liver microsomes, substrate diclofenac): 9.6 µM
maximal fold induction of CYP2B6 (CYP2B6): < 2 fold
fraction unbound in human plasma, fold lower compared with darolutamide [4]: ~ 40 fold
IC50 (CYP1A2; read-out: IC50, CYP1A2, human liver microsomes, substrate phenacetin): > 100 µM
IC50 (CYP3A4; [5]): > 50 µM
IC50 (CYP3A4; [6]): > 50 µM
IC50 (CYP3A4; read-out: IC50, CYP3A4, human liver microsomes, substrate midazolam): > 50 µM
IC50 (CYP3A4; read-out: IC50, CYP3A4, human liver microsomes, substrate testosterone): > 50 µM
IC50 (MATE2-K; read-out: IC50, MATE2 K, HEK cells, substrate metformin, reference pyrimethamine): 3 µM
